This passage reports IC50 results from ChEMBL document CHEMBL3867447, “Cytotoxic 14-Membered Macrolides from a Mangrove-Derived Endophytic Fungus, Pestalotiopsis microspora” (J Nat Prod, 2016).

Assay [1] in a line: Cytotoxicity against mouse L5178Y cells by MTT assay. The class given is functional, cell-based. The method in brief:
(§1)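 MTT assay on mouse lymphoma L5178Y and human ovarian cancer A2780 cells, as in the earlier reports the paper cites. Positive controls were kahalalide F for L5178Y and cisplatin for A2780. Negative control was medium with 0.1% DMSO. Results are given as IC50 in μM.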
Background: Tetrazolium assays rely on reduction of a dye to a coloured formazan, in cell work by metabolically active cells.

The nature of assay [2]: Cytotoxicity against human A2780 cells by MTT assay. The class given is functional, cell-based. The method in brief: as §1

On to `CO[C@H]1/C=C\CCC[C@H](C)OC(=O)/C=C/[C@@H](O)/C=C\1`, for which the IC50 was found to be 0.7 µM in assay [1] and 28 µM in assay [2]. Consider `C[C@H]1CCCCC[C@H](O)CC[C@H](O)/C=C/C(=O)O1`, for which the IC50 in assay [1] is 39 µM; in assay [2], more than 50 µM. For `CO[C@H]1/C=C\CCC[C@H](C)OC(=O)CCC(=O)/C=C\1` the same measures were 5.6 µM and more than 50 µM. In the same order, the values of `C[C@H]1CCC/C=C\[C@H](O)/C=C\[C@H](O)/C=C/C(=O)O1` are 21 µM and 43 µM. With `C[C@H]1CCC[C@@H](O)/C=C/C=C\C(=O)CCC(=O)O1`, the IC50 in assay [1] was more than 50 µM; in assay [2], 36 µM. In the case of `C[C@H]1CCC/C=C\[C@H](O)[C@H]2O[C@H]2[C@H](O)/C=C/C(=O)O1`, the IC50 in assay [1] and in assay [2] was more than 50 µM in each case. `CO[C@H]1/C=C/C=C\C(=O)CCC(=O)O[C@@H](C)CCC1`: the figures for the IC50 in assay [1] and in assay [2] were 11 µM and more than 50 µM, respectively. In the same order, the values of `C[C@H]1CCC/C=C/[C@H](O)/C=C\[C@H](O)/C=C/C(=O)O1` are 21 µM and more than 50 µM. In the case of `C/C=C1\NC(=O)[C@H](Cc2ccccc2)NC(=O)[C@H](C(C)C)NC(=O)[C@@H]([C@@H](C)CC)NC(=O)[C@@H](NC(=O)[C@H](NC(=O)[C@H](CCCN)NC(=O)[C@H]2CCCN2C(=O)[C@@H](NC(=O)[C@H](NC(=O)[C@@H](NC(=O)[C@@H](NC(=O)CCCC(C)C)C(C)C)[C@@H](C)O)C(C)C)C(C)C)[C@@H](C)CC)[C@@H](C)OC(=O)[C@H](C(C)C)NC1=O`, the IC50 in assay [1] was found to be 4.3 µM. Turning to `C[C@H]1CCC[C@@H](O)/C=C/C=C\[C@H](O)/C=C/C(=O)O1`, the figures for the IC50 in assay [1] and in assay [2] were 3.4 µM and 1.2 µM, respectively. For `C[C@H]1CCC/C=C/[C@H](O)[C@H]2O[C@H]2[C@H](O)/C=C/C(=O)O1` the same measures were more than 50 µM and more than 50 µM. In the same order, the values of `C[C@H]1CCC[C@@H](O)/C=C/C=C\[C@@H](O)/C=C/C(=O)O1` are 3.9 µM and 12 µM.

By IC50 is commonly meant the point on the concentration scale where inhibition reaches its midpoint. Higher therefore signals a need for much substance.
